Holding throughout (assay type): functional
Assay [1] deals with Streptococcus mutans. In words: Antibacterial activity against Streptococcus mutans ATCC 25175 after 24 hrs. To be noted: ATCC 25175, 24 h. In a few lines:
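S. mutans grown aerobically at 37 °C in Todd-Hewitt broth with 0.001% hemin and 0.0001% vitamin K. Overnight culture diluted to OD660 0.2 and mixed 1:1 with serial compound dilutions (80 to 5 μM). Vehicle-only and penicillin G controls included. MIC = lowest concentration with complete growth inhibition after 24 h. Triplicate.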

Assay [2] relates to Porphyromonas gingivalis. In words: Antibacterial activity against Porphyromonas gingivalis ATCC 33277 after 24 hrs. To be noted: ATCC 33277, 24 h. The method, boiled down:
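P. gingivalis grown anaerobically (N2-H2-CO2 80:10:10) at 37 °C in Todd-Hewitt broth with 0.001% hemin and 0.0001% vitamin K. Overnight culture diluted to OD660 0.2 and added 1:1 to serial dilutions of compound (80 to 5 μM). Vehicle-only and penicillin G controls. After 24 h, MIC taken as lowest concentration giving complete growth inhibition. Triplicate.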

The subject of assay [3] is Streptococcus mutans. In words: Bactericidal activity against Streptococcus mutans ATCC 25175 after 24 hrs. Particulars: ATCC 25175, 24 h. The method, boiled down:
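MBC for S. mutans was run after the aerobic 37 °C THBHK microdilution (80 to 5 μM, 24 h). 10 μL aliquots from wells lacking visible growth were plated on solid medium to find the minimal bactericidal concentration. Penicillin G served as reference. Triplicate.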

Another assay has as its system Candida albicans. In words: Antifungal activity against Candida albicans ATCC 28366 assessed as growth inhibition at 80 uM after 24 hrs. The method, boiled down:
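C. albicans cultured aerobically at 37 °C in yeast nitrogen base with 0.5% glucose. Overnight culture diluted to OD660 0.2 and added 1:1 to compound dilutions, top level 80 μM. Vehicle-only and nystatin controls included. Growth inhibition scored after 24 h. Triplicate.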

Assay [4] has as its system Porphyromonas gingivalis. In words: Bactericidal activity against Porphyromonas gingivalis ATCC 33277 after 24 hrs. To be noted: ATCC 33277, 24 h. In a few lines:
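For MBC, P. gingivalis was run as in the anaerobic broth MIC set-up (THBHK, 37 °C, 24 h, 80 to 5 μM). 10 μL from wells without visible growth was spread on solid medium. MBC was read from these subcultures. Penicillin G served as reference. Triplicate.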

In brackets after ≈: the same amount, converted by molar mass. Activity calls are given as the source filed them. The calls are words filed in the database; no cut-off is given here.

Usually MIC stands for the lowest concentration that inhibits growth of the organism. Higher therefore signals weaker potency. Usually MBC stands for the lowest tested concentration that kills the bacteria rather than only halting them. Read a low MBC as greater bactericidal potency. With `CCCCCc1c(Oc2cc(OC)cc(C(=O)CCCC)c2C(=O)OC)c(O)cc(O)c1C(=O)O`, the results for the MIC in the assay with Streptococcus mutans [1] and against Porphyromonas gingivalis [2] were 80 µM (≈ 39.1 µg/mL) and 40 µM (≈ 19.5 µg/mL), respectively. Moreover, the MBC in the assay on Streptococcus mutans [3] is > 80 µM; against Porphyromonas gingivalis [4] it was 40 µM (≈ 19.5 µg/mL). Further, in the assay on Candida albicans, the “growth inhibition (GI)” value was “inactive”.
As to `CC1(C)S[C@@H]2[C@H](NC(=O)Cc3ccccc3)C(=O)N2[C@H]1C(=O)O` [PENICILLIN G], the MIC in the assay with Streptococcus mutans [1] is 0.15 µM (≈ 0.0502 µg/mL); in the assay with Porphyromonas gingivalis [2] it was 0.29 µM (≈ 0.097 µg/mL). Moreover, the MBC against Streptococcus mutans [3] came to 4.7 µM (≈ 1.57 µg/mL); against Porphyromonas gingivalis [4], 2.3 µM (≈ 0.769 µg/mL).
For the compound `Cc1c(C(=O)O)c(O)cc2oc3cc(O)cc(CO)c3c12`, the minimum inhibitory concentration (MIC) in the assay with Streptococcus mutans [1] and in the assay on Porphyromonas gingivalis [2] was > 80 µM throughout. Further, the MBC against Streptococcus mutans [3] and against Porphyromonas gingivalis [4] was > 80 µM throughout. For the same compound, the “growth inhibition (GI)” value in the assay with Candida albicans was “inactive”.
As for `CCCCCc1cc(O)cc(O)c1Oc1cc(OC)cc(C(=O)CCCC)c1C(=O)OC`, the MIC against Streptococcus mutans [1] and in the assay on Porphyromonas gingivalis [2] was 80 µM (≈ 35.6 µg/mL) each time. In addition, the results for the minimum bactericidal concentration (MBC) against Streptococcus mutans [3] and against Porphyromonas gingivalis [4] were > 80 µM and 80 µM (≈ 35.6 µg/mL), respectively. The “growth inhibition (GI)” value with Candida albicans was “inactive”.
Regarding `COC(=O)c1c(C)cc(O)c(C=O)c1O` [METHYL HAEMATOMMATE], the MIC against Streptococcus mutans [1] and against Porphyromonas gingivalis [2] was > 80 µM throughout. The MBC in the assay on Streptococcus mutans [3] and against Porphyromonas gingivalis [4] was > 80 µM in each case. The “growth inhibition (GI)” value in the assay with Candida albicans was “inactive”.
`Cc1cc(O)cc2oc3cc(O)cc(CO)c3c12`: the MIC in the assay on Streptococcus mutans [1] and against Porphyromonas gingivalis [2] was > 80 µM in each case. Moreover, the MBC against Streptococcus mutans [3] and against Porphyromonas gingivalis [4] was > 80 µM in each case. Further, in the assay with Candida albicans, the “growth inhibition (GI)” value was “inactive”.
Regarding `COC(=O)c1c(C)cc(O)c(C)c1O` [ATRARIC ACID], the minimal inhibitory concentration (MIC) against Streptococcus mutans [1] and in the assay with Porphyromonas gingivalis [2] was > 80 µM in each case. Moreover, the MBC in the assay with Streptococcus mutans [3] and against Porphyromonas gingivalis [4] was > 80 µM throughout. For the same compound, the “growth inhibition (GI)” value in the assay with Candida albicans was “inactive”.
As for `CCCCCc1cc(O)cc(O)c1Oc1cc(OC)cc2c1C(=O)OC2(CCCC)OC` (centres undefined), the MIC in the assay on Streptococcus mutans [1] and in the assay on Porphyromonas gingivalis [2] was 80 µM (≈ 35.6 µg/mL) in each case. Besides, the MBC in the assay with Streptococcus mutans [3] and against Porphyromonas gingivalis [4] was 80 µM (≈ 35.6 µg/mL) throughout. Besides, the “growth inhibition (GI)” value with Candida albicans was “inactive”.
For the compound `CCCCCc1c2c(cc(O)c1C(=O)O)OC(=O)c1c(cc(OC)cc1C(=O)CCCC)O2` [LOBARIC ACID], the MIC against Streptococcus mutans [1] is 20 µM (≈ 9.13 µg/mL); against Porphyromonas gingivalis [2], 80 µM (≈ 36.5 µg/mL). In addition, the MBC in the assay on Streptococcus mutans [3] and with Porphyromonas gingivalis [4] was 80 µM (≈ 36.5 µg/mL) each time. In the assay with Candida albicans, the “growth inhibition (GI)” value was “inactive”.
For `CCCCCc1c(Oc2cc(OC)cc3c2C(=O)OC3(CCCC)OC)c(O)cc(O)c1C(=O)O` (centres undefined), the MIC against Streptococcus mutans [1] and against Porphyromonas gingivalis [2] was 80 µM (≈ 39.1 µg/mL) in each case. For the same compound, the minimal bactericidal concentration (MBC) in the assay on Streptococcus mutans [3] and against Porphyromonas gingivalis [4] was 80 µM (≈ 39.1 µg/mL) in each case. Besides, in the assay with Candida albicans, the “growth inhibition (GI)” value is “inactive”.
For the compound `Cc1c(C(=O)O)c(O)cc2oc3cc(O)cc(C(=O)O)c3c12`, the MIC against Streptococcus mutans [1] and against Porphyromonas gingivalis [2] was > 80 µM throughout. Moreover, the minimal bactericidal concentration (MBC) with Streptococcus mutans [3] and against Porphyromonas gingivalis [4] was > 80 µM each time. Further, the “growth inhibition (GI)” value in the assay with Candida albicans was “inactive”.
In the case of `CCCCCc1cc(O)cc(O)c1Oc1cc(OC)cc2c1C(=O)OC2(O)CCCC` (centres undefined) [SAKISACAULON A], the minimum inhibitory concentration (MIC) was 80 µM (≈ 34.4 µg/mL) against Streptococcus mutans [1] and > 80 µM in the assay with Porphyromonas gingivalis [2]. Also, the MBC is 80 µM (≈ 34.4 µg/mL) in the assay with Streptococcus mutans [3] and > 80 µM in the assay on Porphyromonas gingivalis [4]. In addition, the “growth inhibition (GI)” value in the assay on Candida albicans was “inactive”.
In the case of `CCC/C=C1\OC(=O)c2c(Oc3c(O)cc(O)cc3CCCCC)cc(OC)cc21`, the MIC in the assay on Streptococcus mutans [1] was 10 µM (≈ 4.12 µg/mL); in the assay with Porphyromonas gingivalis [2], 20 µM (≈ 8.25 µg/mL). Moreover, the MBC against Streptococcus mutans [3] and with Porphyromonas gingivalis [4] was 20 µM (≈ 8.25 µg/mL) in each case. The “growth inhibition (GI)” value in the assay with Candida albicans was “inactive”.
